Columns and labels:
SK-OV-3 = experiment: Growth inhibition of human SKOV3 cells after 48 hrs by SRB assay; type: functional
SK-BR-3 [1] = experiment: Cell cycle arrest in human SK-BR-3 cells assessed as accumulation at G1 phase at 0.50 uM after 3 hrs using propidium iodide staining by FACS analysis; type: functional
In short: (§1)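 SKBR-3 cells in RPMI1640 with 10% heat-inactivated FBS at 37 °C and 5% CO₂ were treated for the stated times. Cells were fixed overnight in 70% EtOH at −20 °C, then stained with propidium iodide buffer (38 mM sodium citrate pH 7.5, 69 µM PI, 120 µg/mL RNase A) for 15 min at room temperature in the dark. Up to 1×10⁴ gated cells were analyzed by flow cytometry, giving percent distribution per phase.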

SK-BR-3 [2] = experiment: Cell cycle arrest in human SK-BR-3 cells assessed as accumulation at G2/M phase at 0.25 uM after 24 hrs using propidium iodide staining by FACS analysis; type: functional; in short: as §1
T47D = experiment: Growth inhibition of human T47D cells after 48 hrs by SRB assay; type: functional
Hs-578T = experiment: (§2) Growth inhibition of human Hs 578T cells after 48 hrs by SRB assay; type: functional
[3] = as §2; type: functional
SK-BR-3 [4] = experiment: Cell cycle arrest in human SK-BR-3 cells assessed as accumulation at G2/M phase at 5 uM after 24 hrs using propidium iodide staining by FACS analysis; type: functional; in short: as §1
SK-BR-3 [5] = experiment: Cell cycle arrest in human SK-BR-3 cells assessed as accumulation at G2/M phase at 0.50 uM after 12 hrs using propidium iodide staining by FACS analysis; type: functional; in short: as §1
SK-BR-3 [6] = experiment: Cell cycle arrest in human SK-BR-3 cells assessed as accumulation at G2/M phase at 0.10 uM after 24 hrs using propidium iodide staining by FACS analysis; type: functional; in short: as §1
SK-BR-3 [7] = experiment: Cell cycle arrest in human SK-BR-3 cells assessed as accumulation at Sub-G1 phase at 0.25 uM after 12 hrs using propidium iodide staining by FACS analysis; type: functional
PC-3 = experiment: Growth inhibition of human PC3 cells after 48 hrs by SRB assay; type: functional
SK-BR-3 [8] = experiment: Cell cycle arrest in human SK-BR-3 cells assessed as accumulation at Sub-G1 phase at 5 uM after 12 hrs using propidium iodide staining by FACS analysis; type: functional
LOX IMVI = experiment: Growth inhibition of human LOXIMVI cells after 48 hrs by SRB assay; type: functional
MDA-MB-435 = experiment: Growth inhibition of human MDA-MB-435 cells after 48 hrs by SRB assay; type: functional
CAKI-1 = experiment: Growth inhibition of human Caki1 cells after 48 hrs by SRB assay; type: functional
[9] = Tmax in Sprague-Dawley rat plasma at 20 mg/kg, ip; type: ADME, organism-based; set-up: dose 20 mg/kg, route intraperitoneal
In short: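 Male Sprague–Dawley rats (300–350 g, n=3), fasted overnight with water allowed. Single 20 mg/kg i.p. dose in PBS with 0.1% Tween80 and 20% DMSO. Blood taken from saphenous and femoral veins into heparinized tubes at 0, 0.25, 0.5, 1, 2, 4, 8 and 24 h. Plasma quantified by LC-MS/MS (MRM, 483.3→404.3) after tert-butyl methyl ether/hexane extraction. Parameters derived non-compartmentally.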

NCI-H23 = experiment: Growth inhibition of human NCI-H23 cells after 48 hrs by SRB assay; type: functional
KM12 = experiment: Growth inhibition of human KM12 cells after 48 hrs by SRB assay; type: functional
SK-BR-3 [10] = experiment: Cell cycle arrest in human SK-BR-3 cells assessed as accumulation at G1 phase at 5 uM after 6 hrs using propidium iodide staining by FACS analysis; type: functional; in short: as §1
OVCAR-8 = experiment: Growth inhibition of human OVCAR8 cells after 48 hrs by SRB assay; type: functional
SK-BR-3 [11] = experiment: Cell cycle arrest in human SK-BR-3 cells assessed as accumulation at G2/M phase at 0.10 uM after 6 hrs using propidium iodide staining by FACS analysis; type: functional; in short: as §1
SK-BR-3 [12] = experiment: Cell cycle arrest in human SK-BR-3 cells assessed as accumulation at G2/M phase at 5 uM after 12 hrs using propidium iodide staining by FACS analysis; type: functional; in short: as §1
SK-BR-3 [13] = experiment: Cell cycle arrest in human SK-BR-3 cells assessed as accumulation at S phase at 0.25 uM after 18 hrs using propidium iodide staining by FACS analysis; type: functional
HL-60(TB) = experiment: Growth inhibition of human HL-60(TB) cells after 48 hrs by SRB assay; type: functional
In short: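 Tested in the 60-cell-line panel of the NCI Developmental Therapeutics Program with 48 h drug exposure. The read-out is cellular protein.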

SK-BR-3 [14] = experiment: Cell cycle arrest in human SK-BR-3 cells assessed as accumulation at G2/M phase at 0.25 uM after 12 hrs using propidium iodide staining by FACS analysis; type: functional; in short: as §1
SK-BR-3 [15] = experiment: Cell cycle arrest in human SK-BR-3 cells assessed as accumulation at S phase at 0.50 uM after 18 hrs using propidium iodide staining by FACS analysis; type: functional
UACC-257 = experiment: Growth inhibition of human UACC257 cells after 48 hrs by SRB assay; type: functional
BT-549 = experiment: Growth inhibition of human BT549 cells after 48 hrs by SRB assay; type: functional
EKVX = experiment: Growth inhibition of human EKVX cells after 48 hrs by SRB assay; type: functional
SF-539 = experiment: Growth inhibition of human SF539 cells after 48 hrs by SRB assay; type: functional
[16] = read-out: LC50 (the source's name)

With Cc1ccc(C)c(COc2cc(NC(=O)c3ccc4c(c3)OCO4)ccc2N(C)S(C)(=O)=O)c1 the “growth inhibition (GI)” value (SK-OV-3) was “Dose-dependent effect”, the GI50 (SK-OV-3; SK-OV-3, 48 h) was 285 nM and the TGI (SK-OV-3; SK-OV-3, 48 h) was greater than 100000 nM. For the same compound, the CC50 (SK-OV-3; SK-OV-3, 48 h, read-out: LC50 (the source's name)) was greater than 100000 nM, the Activity (SK-BR-3 [1]) was 67.14% and the Activity (SK-BR-3 [2]) was 22.53%. The GI50 (T47D) was 682 nM, the TGI (T47D) was greater than 100000 nM and the “growth inhibition (GI)” value (T47D) was “Dose-dependent effect”. The CC50 (T47D; [16]) was greater than 100000 nM, the “growth inhibition (GI)” value (Hs-578T) was “Dose-dependent effect” and the GI50 [3] was 87 nM. For the same compound, the CC50 [3, 16] was greater than 100000 nM, the Activity (SK-BR-3 [4]) was 28.29% and the Activity (SK-BR-3 [5]) was 24.26%. The Activity (SK-BR-3 [6]) was 11.23%, the Activity (SK-BR-3 [7]) was 6.85% and the “growth inhibition (GI)” value (PC-3) was “Dose-dependent effect”. It also gave a GI50 (PC-3; PC-3, 48 h) of 67.7 nM, a TGI (PC-3; PC-3, 48 h) greater than 100000 nM and an Activity (SK-BR-3 [8]) of 9.76%. For the same compound, the GI50 (LOX IMVI) was 66.6 nM, the TGI (LOX IMVI) was greater than 100000 nM and the “growth inhibition (GI)” value (LOX IMVI) was “Dose-dependent effect”. For the same compound, the CC50 (LOX IMVI; [16]) was greater than 100000 nM, the “growth inhibition (GI)” value (MDA-MB-435) was “Dose-dependent effect” and the GI50 (MDA-MB-435; MDA-MB-435, 48 h) was 28.5 nM. The TGI (MDA-MB-435; MDA-MB-435, 48 h) was 91.4 nM, the CC50 (MDA-MB-435; MDA-MB-435, 48 h, read-out: LC50 (the source's name)) was greater than 100000 nM and the “growth inhibition (GI)” value (CAKI-1) was “Dose-dependent effect”. For the same compound, the TGI (CAKI-1; CAKI-1, 48 h) was greater than 100000 nM, the CC50 (CAKI-1; CAKI-1, 48 h, read-out: LC50 (the source's name)) was greater than 100000 nM and the Tmax [9] was 2 h. For the same compound, the “growth inhibition (GI)” value (NCI-H23) was “Dose-dependent effect”, the GI50 (NCI-H23; NCI-H23, 48 h) was 162 nM and the TGI (NCI-H23; NCI-H23, 48 h) was greater than 100000 nM. The CC50 (NCI-H23; NCI-H23, 48 h, read-out: LC50 (the source's name)) was greater than 100000 nM, the “growth inhibition (GI)” value (KM12) was “Dose-dependent effect” and the GI50 (KM12; KM12, 48 h) was 85.5 nM. The TGI (KM12; KM12, 48 h) was 1130 nM, the CC50 (KM12; KM12, 48 h, read-out: LC50 (the source's name)) was greater than 100000 nM and the Activity (SK-BR-3 [10]) was 64.76%. The “growth inhibition (GI)” value (OVCAR-8) was “Dose-dependent effect”, the GI50 (OVCAR-8; OVCAR-8, 48 h) was 265 nM and the TGI (OVCAR-8; OVCAR-8, 48 h) was greater than 100000 nM. The CC50 (OVCAR-8; OVCAR-8, 48 h, read-out: LC50 (the source's name)) was greater than 100000 nM, the Activity (SK-BR-3 [11]) was 9.07% and the Activity (SK-BR-3 [12]) was 20.54%. The Activity (SK-BR-3 [13]) was 6.81%, the “growth inhibition (GI)” value (HL-60(TB)) was “Dose-dependent effect” and the GI50 (HL-60(TB); HL-60, 48 h) was 26.9 nM. It also gave a TGI (HL-60(TB); HL-60, 48 h) of 96.7 nM, a CC50 (HL-60(TB); HL-60, 48 h, read-out: LC50 (the source's name)) greater than 100000 nM and an Activity (SK-BR-3 [14]) of 13.35%. For the same compound, the Activity (SK-BR-3 [15]) was 7.28%, the “growth inhibition (GI)” value (UACC-257) was “Dose-dependent effect” and the GI50 (UACC-257; UACC-257, 48 h) was 144 nM. For the same compound, the TGI (UACC-257; UACC-257, 48 h) was greater than 100000 nM, the CC50 (UACC-257; UACC-257, 48 h, read-out: LC50 (the source's name)) was greater than 100000 nM and the “growth inhibition (GI)” value (BT-549) was “Dose-dependent effect”. The GI50 (BT-549; BT-549, 48 h) was 656 nM, the TGI (BT-549; BT-549, 48 h) was greater than 100000 nM and the CC50 (BT-549; BT-549, 48 h, read-out: LC50 (the source's name)) was greater than 100000 nM. For the same compound, the GI50 (EKVX) was 598 nM, the TGI (EKVX) was greater than 100000 nM and the “growth inhibition (GI)” value (EKVX) was “Dose-dependent effect”. The CC50 (EKVX; [16]) was greater than 100000 nM, the “growth inhibition (GI)” value (SF-539) was “Dose-dependent effect” and the GI50 (SF-539; SF-539, 48 h) was 125 nM. The CC50 (SF-539; SF-539, 48 h, read-out: LC50 (the source's name)) was greater than 100000 nM.
